According to ChEMBL document CHEMBL1151448, “Comparative antianaerobic activities of doripenem determined by MIC and time-kill analysis” (2008):
In brackets after ≈: the same amount, converted by molar mass.

Assays:
Format in all cases: functional
[1] = test system: Bacteroides thetaiotaomicron; assay: Antimicrobial activity against beta lactamase-positive Bacteroides thetaiotaomicron isolated from intra-abdominal infection and pelvic inflammatory disease patients after 48 hrs by agar dilution method
Outline: (§1)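 CLSI agar dilution on brucella blood agar supplemented with laked sheep blood, hemin and vitamin K. Inocula of about 1 × 10^5 CFU/spot were applied by Steers replicator, and plates were incubated 48 h at 35°C in an anaerobic glove box. MIC was the concentration giving marked growth reduction versus the anaerobic control plate. QC strains were included each run, and β-lactamase was detected by Cefinase disk.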

[2] = test system: Paeniclostridium sordellii; assay: Antimicrobial activity against Clostridium sordellii isolated from intra-abdominal infection and pelvic inflammatory disease patients after 48 hrs by agar dilution method; details: Paraclostridium sordellii; outline: as §1
[3] = test system: Porphyromonas asaccharolytica; assay: Antimicrobial activity against Porphyromonas asaccharolyticus isolated from intra-abdominal infection and pelvic inflammatory disease patients after 48 hrs by agar dilution method; outline: as §1
[4] = test system: Prevotella melaninogenica; assay: Antimicrobial activity against beta lactamase-positive Prevotella melaninogenica isolated from intra-abdominal infection and pelvic inflammatory disease patients after 48 hrs by agar dilution method; outline: as §1
[5] = test system: Enterocloster clostridioformis; assay: Antimicrobial activity against Clostridium clostridioforme isolated from intra-abdominal infection and pelvic inflammatory disease patients after 48 hrs by agar dilution method; outline: as §1
Bacteroides fragilis [6] = assay: Antimicrobial activity against beta lactamase-positive Bacteroides fragilis isolated from intra-abdominal infection and pelvic inflammatory disease patients after 48 hrs by agar dilution method; outline: as §1
Prevotella nigrescens = assay: Antimicrobial activity against beta lactamase-positive Prevotella nigrescens isolated from intra-abdominal infection and pelvic inflammatory disease patients after 48 hrs by agar dilution method; outline: as §1
Finegoldia magna [7] = assay: Antimicrobial activity against Finegoldia magna isolated from intra-abdominal infection and pelvic inflammatory disease patients after 48 hrs by agar dilution method; outline: as §1
Prevotella corporis = assay: Antimicrobial activity against beta lactamase-positive Prevotella corporis isolated from intra-abdominal infection and pelvic inflammatory disease patients after 48 hrs by agar dilution method; outline: as §1
Anaerococcus prevotii = assay: Antimicrobial activity against Anaerococcus prevotii isolated from intra-abdominal infection and pelvic inflammatory disease patients after 48 hrs by agar dilution method; outline: as §1
[8] = test system: Parabacteroides distasonis; assay: Antimicrobial activity against beta lactamase-positive Bacteroides distasonis isolated from intra-abdominal infection and pelvic inflammatory disease patients after 48 hrs by agar dilution method; outline: as §1
Prevotella bivia = assay: Antimicrobial activity against beta lactamase-positive Prevotella bivia isolated from intra-abdominal infection and pelvic inflammatory disease patients after 48 hrs by agar dilution method; outline: as §1
Clostridium perfringens [9] = assay: Antimicrobial activity against Clostridium perfringens isolated from intra-abdominal infection and pelvic inflammatory disease patients after 48 hrs by agar dilution method
Outline: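 CLSI agar dilution on brucella blood agar supplemented with laked sheep blood, hemin and vitamin K. Inoculum about 1 × 10^5 CFU/spot, applied by Steers replicator. Plates incubated 48 h at 35°C in an anaerobic glove box. MIC is the concentration giving marked growth reduction versus the anaerobic control plate. Standard QC strains included in each run.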

Prevotella intermedia [10] = assay: Antimicrobial activity against beta lactamase-positive Prevotella intermedia isolated from intra-abdominal infection and pelvic inflammatory disease patients after 48 hrs by agar dilution method; outline: as §1
[11] = test system: Clostridium paraputrificum; assay: Antimicrobial activity against Clostridium paraputrificum isolated from intra-abdominal infection and pelvic inflammatory disease patients after 48 hrs by agar dilution method; outline: as §1
[Clostridium] innocuum = Antimicrobial activity against Clostridium innocuum isolated from intra-abdominal infection and pelvic inflammatory disease patients after 48 hrs by agar dilution method; outline: as §1
Finegoldia magna [12] = assay: Antimicrobial activity against beta lactamase-positive Finegoldia magna isolated from intra-abdominal infection and pelvic inflammatory disease patients after 48 hrs by time kill analysis
Outline: (§2)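 The MIC was read by inspecting macrodilution time-kill tubes. Vials held prereduced brucella broth with 5% laked horse blood cells, hemin 5 μg/ml and vitamin K1 1 μg/ml. Final inoculum was 10^6–10^7 CFU/ml, prepared inside the anaerobe chamber. Vials were incubated 48 h at 35°C in a shaking water bath.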

Fusobacterium mortiferum = assay: Antimicrobial activity against beta lactamase-positive Fusobacterium mortiferum isolated from intra-abdominal infection and pelvic inflammatory disease patients after 48 hrs by agar dilution method; outline: as §1
Prevotella disiens = assay: Antimicrobial activity against beta lactamase-positive Prevotella disiens isolated from intra-abdominal infection and pelvic inflammatory disease patients after 48 hrs by agar dilution method; outline: as §1
Anaerococcus tetradius = assay: Antimicrobial activity against Anaerococcus tetradius isolated from intra-abdominal infection and pelvic inflammatory disease patients after 48 hrs by agar dilution method; outline: as §1
[13] = test system: Peptoniphilus asaccharolyticus; assay: Antimicrobial activity against Peptoniphilus asaccharolyticus isolated from intra-abdominal infection and pelvic inflammatory disease patients after 48 hrs by agar dilution method; outline: as §1
Clostridium perfringens [14] = assay: Antimicrobial activity against Clostridium perfringens isolated from intra-abdominal infection and pelvic inflammatory disease patients after 48 hrs by time kill analysis
Outline: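 Macrodilution in prereduced brucella broth with 5% laked horse blood cells, 5 μg/ml hemin and 1 μg/ml vitamin K1. Final inoculum 10^6 to 10^7 CFU/ml, prepared inside the anaerobe chamber. Vials incubated 48 h at 35°C in a shaking water bath. MIC read by inspecting the time-kill tubes, alongside an antibiotic-free growth control.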

Porphyromonas levii = assay: Antimicrobial activity against Porphyromonas levii isolated from intra-abdominal infection and pelvic inflammatory disease patients after 48 hrs by agar dilution method; outline: as §1
Fusobacterium varium = assay: Antimicrobial activity against Fusobacterium varium isolated from intra-abdominal infection and pelvic inflammatory disease patients after 48 hrs by agar dilution method; outline: as §1
Prevotella buccae = assay: Antimicrobial activity against beta lactamase-positive Prevotella buccae isolated from intra-abdominal infection and pelvic inflammatory disease patients after 48 hrs by agar dilution method; details: Segatella buccae; outline: as §1
[15] = test system: Peptostreptococcus anaerobius; assay: Antimicrobial activity against Peptostreptococcus anaerobius isolated from intra-abdominal infection and pelvic inflammatory disease patients after 48 hrs by agar dilution method; outline: as §1
Thomasclavelia ramosa = assay: Antimicrobial activity against Clostridium ramosum isolated from intra-abdominal infection and pelvic inflammatory disease patients after 48 hrs by agar dilution method; outline: as §1
Bacteroides ovatus = assay: Antimicrobial activity against beta lactamase-positive Bacteroides ovatus isolated from intra-abdominal infection and pelvic inflammatory disease patients after 48 hrs by agar dilution method; outline: as §1
[16] = test system: Fusobacterium necrophorum; assay: Antimicrobial activity against Fusobacterium necrophorum isolated from intra-abdominal infection and pelvic inflammatory disease patients after 48 hrs by agar dilution method; outline: as §1
Fusobacterium nucleatum [17] = assay: Antimicrobial activity against beta lactamase-positive Fusobacterium nucleatum isolated from intra-abdominal infection and pelvic inflammatory disease patients after 48 hrs by agar dilution method; outline: as §1
Parvimonas micra = assay: Antimicrobial activity against Micromonas micros isolated from intra-abdominal infection and pelvic inflammatory disease patients after 48 hrs by agar dilution method; outline: as §1
Phocaeicola vulgatus = assay: Antimicrobial activity against beta lactamase-positive Bacteroides vulgatus isolated from intra-abdominal infection and pelvic inflammatory disease patients after 48 hrs by agar dilution method; outline: as §1
Bacteroides fragilis [18] = assay: Antimicrobial activity against beta lactamase-positive Bacteroides fragilis isolated from intra-abdominal infection and pelvic inflammatory disease patients after 48 hrs by time kill analysis; outline: as §2
Prevotella denticola = assay: Antimicrobial activity against beta lactamase-positive Prevotella denticola isolated from intra-abdominal infection and pelvic inflammatory disease patients after 48 hrs by agar dilution method; outline: as §1
Clostridioides difficile = assay: Antimicrobial activity against Clostridium difficile isolated from intra-abdominal infection and pelvic inflammatory disease patients after 48 hrs by agar dilution method; outline: as §1
Prevotella intermedia [19] = assay: Antimicrobial activity against beta lactamase-positive Prevotella intermedia isolated from intra-abdominal infection and pelvic inflammatory disease patients after 48 hrs by time kill analysis; outline: as §2
[20] = test system: Paraclostridium bifermentans; assay: Antimicrobial activity against Clostridium bifermentans isolated from intra-abdominal infection and pelvic inflammatory disease patients after 48 hrs by agar dilution method; outline: as §1
Fusobacterium nucleatum [21] = assay: Antimicrobial activity against beta lactamase-positive Fusobacterium nucleatum isolated from intra-abdominal infection and pelvic inflammatory disease patients after 48 hrs by time kill analysis; outline: as §2
Porphyromonas gingivalis = assay: Antimicrobial activity against Porphyromonas gingivalis isolated from intra-abdominal infection and pelvic inflammatory disease patients after 48 hrs by agar dilution method; outline: as §1
Clostridium cadaveris = assay: Antimicrobial activity against Clostridium cadaveris isolated from intra-abdominal infection and pelvic inflammatory disease patients after 48 hrs by agar dilution method; outline: as §1

CO/N=C(\C(=O)N[C@@H]1C(=O)N2C(C(=O)O)=C(CSc3nc(=O)c(O)nn3C)CS[C@H]12)c1csc(N)n1 [CEFTRIAXONE]
MIC50 [1]: > 128 µg/mL | MIC90 [1]: > 128 µg/mL | MIC [2]: 0.25 µg/mL (≈ 0.451 µM) | MIC [3]: ≤ 0.125 µg/mL | MIC50 [4]: 4 µg/mL (≈ 7.21 µM) | MIC90 [4]: 16 µg/mL (≈ 28.9 µM) | MIC [5]: 64 µg/mL (≈ 115 µM) | MIC50 (Bacteroides fragilis [6]): 64 µg/mL (≈ 115 µM) | MIC90 (Bacteroides fragilis [6]): > 128 µg/mL | MIC50 (Prevotella nigrescens): 4 µg/mL (≈ 7.21 µM) | MIC90 (Prevotella nigrescens): 16 µg/mL (≈ 28.9 µM) | MIC50 (Finegoldia magna [7]): 8 µg/mL (≈ 14.4 µM) | MIC90 (Finegoldia magna [7]): 8 µg/mL (≈ 14.4 µM) | MIC50 (Prevotella corporis): 4 µg/mL (≈ 7.21 µM) | MIC90 (Prevotella corporis): 32 µg/mL (≈ 57.7 µM) | MIC (Anaerococcus prevotii): ≤ 0.125 µg/mL | MIC50 [8]: 8 µg/mL (≈ 14.4 µM) | MIC90 [8]: > 128 µg/mL | MIC50 (Prevotella bivia): 8 µg/mL (≈ 14.4 µM) | MIC90 (Prevotella bivia): 64 µg/mL (≈ 115 µM) | MIC50 (Clostridium perfringens [9]): 2 µg/mL (≈ 3.61 µM) | MIC90 (Clostridium perfringens [9]): 4 µg/mL (≈ 7.21 µM) | MIC50 (Prevotella intermedia [10]): 4 µg/mL (≈ 7.21 µM) | MIC90 (Prevotella intermedia [10]): 64 µg/mL (≈ 115 µM) | MIC [11]: 4 µg/mL (≈ 7.21 µM) | MIC50 ([Clostridium] innocuum): 16 µg/mL (≈ 28.9 µM) | MIC (Finegoldia magna [12]): 8 µg/mL (≈ 14.4 µM) | MIC50 (Fusobacterium mortiferum): 0.25 µg/mL (≈ 0.451 µM) | MIC90 (Fusobacterium mortiferum): ≥ 128 µg/mL | MIC50 (Prevotella disiens): 2 µg/mL (≈ 3.61 µM) | MIC90 (Prevotella disiens): 64 µg/mL (≈ 115 µM) | MIC (Anaerococcus tetradius): 0.25 µg/mL (≈ 0.451 µM) | MIC50 (Anaerococcus tetradius): 0.25 µg/mL (≈ 0.451 µM) | MIC [13]: ≤ 0.125 µg/mL | MIC50 [13]: ≤ 0.125 µg/mL | MIC90 [13]: 1 µg/mL (≈ 1.8 µM) | MIC (Clostridium perfringens [14]): 2 µg/mL (≈ 3.61 µM) | MIC (Porphyromonas levii): ≤ 0.125 µg/mL | MIC50 (Fusobacterium varium): 4 µg/mL (≈ 7.21 µM) | MIC90 (Fusobacterium varium): 8 µg/mL (≈ 14.4 µM) | MIC50 (Prevotella buccae): 0.25 µg/mL (≈ 0.451 µM) | MIC90 (Prevotella buccae): 4 µg/mL (≈ 7.21 µM) | MIC [15]: 0.5 µg/mL (≈ 0.902 µM) | MIC50 [15]: 0.5 µg/mL (≈ 0.902 µM) | MIC90 [15]: 16 µg/mL (≈ 28.9 µM) | MIC50 (Thomasclavelia ramosa): 0.5 µg/mL (≈ 0.902 µM) | MIC50 (Bacteroides ovatus): 64 µg/mL (≈ 115 µM) | MIC90 (Bacteroides ovatus): > 128 µg/mL | MIC50 [16]: ≤ 0.125 µg/mL | MIC90 [16]: 0.5 µg/mL (≈ 0.902 µM) | MIC50 (Fusobacterium nucleatum [17]): 0.25 µg/mL (≈ 0.451 µM) | MIC90 (Fusobacterium nucleatum [17]): 0.5 µg/mL (≈ 0.902 µM) | MIC (Parvimonas micra): ≤ 0.125 µg/mL | MIC50 (Parvimonas micra): ≤ 0.125 µg/mL | MIC90 (Parvimonas micra): 1 µg/mL (≈ 1.8 µM) | MIC50 (Phocaeicola vulgatus): 16 µg/mL (≈ 28.9 µM) | MIC90 (Phocaeicola vulgatus): > 128 µg/mL | MIC (Bacteroides fragilis [18]): 0.25 µg/mL (≈ 0.451 µM) | MIC50 (Prevotella denticola): 4 µg/mL (≈ 7.21 µM) | MIC90 (Prevotella denticola): 64 µg/mL (≈ 115 µM) | MIC50 (Clostridioides difficile): 64 µg/mL (≈ 115 µM) | MIC90 (Clostridioides difficile): 64 µg/mL (≈ 115 µM) | MIC (Prevotella intermedia [19]): 0.125 µg/mL (≈ 0.225 µM) | MIC [20]: 0.25 µg/mL (≈ 0.451 µM) | MIC (Fusobacterium nucleatum [21]): 0.125 µg/mL (≈ 0.225 µM) | MIC (Porphyromonas gingivalis): ≤ 0.125 µg/mL | MIC (Clostridium cadaveris): 4 µg/mL (≈ 7.21 µM)
